The record followed here is ChEMBL document CHEMBL4673269, “Discovery of S64315, a Potent and Selective Mcl-1 Inhibitor” (J Med Chem, 2020).

Calls of active or inactive are those of the source. The rule behind the calls is not given here. Some results are limits rather than exact numbers.

The test system of one series is MV4-11. The series can be described thus: Antiproliferative activity against human MV411 assessed as reduction in cell viability incubated for 3 days by Cell Titer Blue assay. The series is classed as functional, cell-based. The note with it: time 3.0 day.
The target of series [1] is Voltage-gated inwardly rectifying potassium channel KCNH2 (Homo sapiens, UniProt Q12809). The series can be described thus: Inhibition of human ERG.
Voltage-gated inwardly rectifying potassium channel KCNH2, sequence (Q12809 whole entry): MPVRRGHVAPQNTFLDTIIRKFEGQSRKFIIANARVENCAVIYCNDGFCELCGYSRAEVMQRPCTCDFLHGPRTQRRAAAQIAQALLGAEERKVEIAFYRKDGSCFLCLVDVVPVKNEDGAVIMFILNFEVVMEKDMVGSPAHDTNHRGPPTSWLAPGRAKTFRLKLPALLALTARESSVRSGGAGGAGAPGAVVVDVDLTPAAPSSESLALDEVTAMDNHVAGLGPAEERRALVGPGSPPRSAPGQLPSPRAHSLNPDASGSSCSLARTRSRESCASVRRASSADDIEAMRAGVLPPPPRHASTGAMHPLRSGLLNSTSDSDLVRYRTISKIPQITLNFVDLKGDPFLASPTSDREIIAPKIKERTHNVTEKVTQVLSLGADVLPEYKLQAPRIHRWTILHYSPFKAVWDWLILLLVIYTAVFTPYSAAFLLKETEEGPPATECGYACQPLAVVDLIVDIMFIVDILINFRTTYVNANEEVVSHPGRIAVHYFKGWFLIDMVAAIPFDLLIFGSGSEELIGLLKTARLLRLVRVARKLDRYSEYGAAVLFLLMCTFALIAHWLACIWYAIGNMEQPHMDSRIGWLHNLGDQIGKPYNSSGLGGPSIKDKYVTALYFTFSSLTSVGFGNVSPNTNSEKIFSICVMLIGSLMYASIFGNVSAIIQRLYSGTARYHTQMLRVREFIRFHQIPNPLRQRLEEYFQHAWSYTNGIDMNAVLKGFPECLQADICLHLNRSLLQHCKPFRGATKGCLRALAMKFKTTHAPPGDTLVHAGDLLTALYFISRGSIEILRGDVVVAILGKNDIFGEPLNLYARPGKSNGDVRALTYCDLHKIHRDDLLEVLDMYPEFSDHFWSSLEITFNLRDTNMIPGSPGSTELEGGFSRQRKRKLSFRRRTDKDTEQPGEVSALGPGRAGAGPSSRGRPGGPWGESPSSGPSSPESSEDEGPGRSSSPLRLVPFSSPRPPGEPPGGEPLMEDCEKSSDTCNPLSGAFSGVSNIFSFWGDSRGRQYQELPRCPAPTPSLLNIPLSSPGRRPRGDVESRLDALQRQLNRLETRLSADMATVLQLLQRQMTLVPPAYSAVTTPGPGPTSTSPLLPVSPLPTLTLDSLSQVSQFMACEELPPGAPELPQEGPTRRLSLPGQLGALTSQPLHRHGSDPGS
The next series concerns THP-1. The series can be described thus: Induction of apoptosis in Bax/Bak knockout human THP1 cells at 1 to 3000 nM incubated for 2 hrs by annexin-V-FITC and propidium iodide staining based by flow cytometry. The series is classed as functional, cell-based. The note with it: dose 1-3000 nM. The method, boiled down:
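THP-1 cells, wild type or CRISPR BAX/BAK knockout (verified by Western blot), were treated for 2 h. They were washed in binding buffer (10 mM Hepes, 140 mM NaCl, 2.5 mM CaCl₂) and stained with annexin V-FITC and PI for 15 min at 20 °C in the dark. 10⁴ cells per sample were read by flow cytometry. Apoptotic plus necrotic cells were normalised to total cells. Two biological replicates; DMSO control.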
In general terms: Flow cytometry measures light scatter and fluorescence of single cells or particles in a stream.

Series [2] has as its target Apoptosis regulator Bcl-2 (Homo sapiens) (UniProt P10415). The series can be described thus: Displacement of Bak BH3 domain from FLAG-tagged Bcl-2 (unknown origin) expressed in human Hela cells at 30 to 300 nM incubated for 2 hrs by immunoprecipitation assay. It counts as cell-based. The following applies: dose 30-300 nM. The method, boiled down: (§1)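 HeLa cells in DMEM with 10% FCS were transiently transfected with Flag-tagged Mcl-1, Bcl-xL or Bcl-2 vectors. 24 h later they were treated for 2 h and lysed (Hepes pH 7.5, 150 mM KCl, MgCl₂, EDTA, 0.4% Triton X100). Cleared lysates were immunoprecipitated with anti-Flag M2 beads. Inputs and IPs were immunoblotted for endogenous Bax, Bak and Flag.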

In a further series the test system is SU-DHL-1. The series can be described thus: Antiproliferative activity against human SU-DHL1 assessed as reduction in cell viability incubated for 3 days by Cell Titer Blue assay. The series is classed as functional, cell-based. The following applies: time 3.0 day. On the technique in general: Alamar Blue is a resazurin reagent that responds to reducing activity.

Series [3] concerns AMO1. The series can be described thus: Antitumor activity against human AMO1 cells xenografted in CB-17 SCID mouse assessed as tumor growth inhibition at […] mg/kg, iv administered for 5 consecutive days measured on day 4 relative to control. The series is classed as functional. The following applies: 120 h, time 5 day, read-out: TGI.
Another series has as its system MOLM-13. The series can be described thus: Antiproliferative activity against human MOLM13 assessed as reduction in cell viability incubated for 3 days by Cell Titer Blue assay. It counts as functional, cell-based. The note with it: time 3.0 day.
For series [4], the system named is AMO1. The series can be described thus: Antitumor activity against human AMO1 xenografted in CB-17 SCID mouse assessed as tumor growth inhibition administered intravenously for 5 consecutive days measured post-last dose. It counts as functional. The following applies: time 5.0 day. The method, boiled down: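 Female CB-17 SCID mice, 6−7 weeks old. 5 × 10⁶ AMO-1 cells in growth medium/Matrigel 50:50 injected subcutaneously in the right flank. Randomised at about 200 mm³, n = 8 to 10 per group. Dosed iv in 20% HPbCD–25 mM HCl, daily for 5 days or weekly for 4 weeks. Calipers 2−3 times weekly; volume = length × width²/2. TGI computed from median change in volume versus control; delay judged at median volume 500 mm³.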
In general terms: In xenograft studies the graft and the host belong to different species.

Series [5] concerns the target Induced myeloid leukemia cell differentiation protein Mcl-1 (Homo sapiens) (UniProt Q07820). The series can be described thus: Displacement of Bax BH3 domain from FLAG-tagged Mcl-1 (unknown origin) expressed in human Hela cells at 30 to 300 nM incubated for 2 hrs by immunoprecipitation assay. The series is classed as cell-based. The following applies: dose 30-300 nM. The method, boiled down: as §1

A further series concerns NCI-H929. The series can be described thus: Induction of apoptosis in human H929 cells assessed as induction of PARP cleavage incubated for 6 hrs by immunodetection analysis. The series is classed as functional, cell-based. The following applies: dose 1-3000 nM. The procedure, abridged: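 H929 cells in RPMI 1640 with 10% FBS were seeded at 2 × 10⁶ cells per 35 mm dish. After 24 h they were exposed to compound for 6 h, then lysed (Hepes pH 7.4, KCl, MgCl₂, EDTA, 1% NP40). 5 μg lysate was assayed for cleaved PARP with the MSD apoptosis panel, read as RLU. Two independent biological experiments.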

Series [6] can be described thus: Clearance in mouse at […] mg/kg, iv formulated with 20 % HPBCD in water/ […]% HCl. The series is classed as ADME, organism-based. The note with it: in vivo.
In another series the test system is Daudi. The series can be described thus: Antiproliferative activity against human Daudi assessed as reduction in cell viability incubated for 3 days by Cell Titer Blue assay. The series is classed as functional, cell-based. The note with it: time 3.0 day.
Series [7] has as its target Induced myeloid leukemia cell differentiation protein Mcl-1 (Homo sapiens) (UniProt Q07820). The series can be described thus: Displacement of Bak BH3 domain from FLAG-tagged Mcl-1 (unknown origin) expressed in human Hela cells at 30 to 300 nM incubated for 2 hrs by immunoprecipitation assay. The series is classed as cell-based. The following applies: dose 30-300 nM. The procedure, abridged:
as §1

A short description of series [8]: Terminal half-life in mouse at […] mg/kg, iv formulated with 20 % HPBCD in water/ […]% HCl. The following applies: in vivo, read-out: beta t1/2 (converted). The series is classed as ADME, organism-based.

The term IC50 denotes the concentration at which inhibition is half-maximal. The term clearance denotes the rate of elimination divided by the concentration. A high value points to efficient removal.

Induced myeloid leukemia cell differentiation protein Mcl-1 (Homo sapiens), sequence (Q07820 whole entry, the tested form may be a part): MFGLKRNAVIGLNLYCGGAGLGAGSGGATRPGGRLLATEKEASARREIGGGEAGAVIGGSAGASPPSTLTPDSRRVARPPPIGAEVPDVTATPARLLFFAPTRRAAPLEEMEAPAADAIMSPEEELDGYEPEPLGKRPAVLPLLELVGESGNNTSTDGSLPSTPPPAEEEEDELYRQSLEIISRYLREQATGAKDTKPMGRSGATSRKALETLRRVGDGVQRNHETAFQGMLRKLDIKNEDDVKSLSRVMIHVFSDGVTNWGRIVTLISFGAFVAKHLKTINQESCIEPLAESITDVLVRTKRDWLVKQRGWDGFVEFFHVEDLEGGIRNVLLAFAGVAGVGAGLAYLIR
Apoptosis regulator Bcl-2 (Homo sapiens), sequence (P10415 whole entry, the tested form may be a part): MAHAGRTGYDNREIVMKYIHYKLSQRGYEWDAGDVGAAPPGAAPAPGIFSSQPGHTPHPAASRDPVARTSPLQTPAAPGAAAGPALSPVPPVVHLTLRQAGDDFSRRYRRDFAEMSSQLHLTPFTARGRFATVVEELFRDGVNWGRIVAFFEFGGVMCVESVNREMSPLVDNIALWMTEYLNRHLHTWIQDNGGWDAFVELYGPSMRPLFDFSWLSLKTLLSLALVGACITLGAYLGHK

With `COc1ccccc1-c1nccc(COc2ccccc2C[C@@H](Oc2ncnc3sc(-c4ccc(F)cc4)c(-c4ccc(OCCN5CCN(C)CC5)c(Cl)c4C)c23)C(=O)O)n1`, the outcome (in the series on MV4-11; in the series on SU-DHL-1; in the series on MOLM-13; in [5]; in the series on Daudi; in series [7]) was Active. Besides, the IC50 in [1] was more than 3 µM. Also, the result (in the series with THP-1; in series [2]) was inactive. Further, in the series with AMO1 [3], the inhibition in vivo at […] stood at 190%. The Activity entry with AMO1 [4] and with NCI-H929 was “Dose-dependent effect” each time. In addition, in [6], the clearance was determined as 5.3 mL/min/kg. Besides, the half-life in [8] was 5 h.
